High-throughput results (PubChem)
T cell modulator = modulators of CD8 T cell-vesicle binding, primary screen, mouse 2C CD8+ T cells, flow cytometry; 2C CD8+ T cell-vesicle binding; hits give low values; 0.068% of 330,000 active; response (vesicle binding), % at 7 µM; AID 2052, 2009;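 active = response, share of CD8 T cells binding vesicles, and their 90th percentile fluorescence all below set limits, cut at about 80% in these data, passing the limit was not always enough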;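 also: values below 100% mean blocked vesicle binding to the CD8+ T cells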
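Also added: QL9-peptide-loaded Drosophila micro-vesicles bearing Ld, ICAM-1 and B7-1; Test system: purified 2C TCR transgenic mouse naive CD8+ T cells; Measured by: cytometric PE anti-B7-1 and Alexa647 anti-CD8 signals after 1% paraformaldehyde fixation; Timing: binding step 1.5 h, 37 °C, antibody labelling 20 min, ice.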
Pemphigus Ab inh = inhibitors of pemphigus antibody binding to DSG3, primary screen, biochemical, bead-based, flow cytometry, scFv-GFP; Desmoglein-3 (Homo sapiens), P32926; DSG3-coupled beads, scFv-anti-DSG3-GFP binding; hits give low values; 0.48% of 310,000 active; binding (percent of control), % at 10 µM;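 active = binding more than 3 SD below its plate's average and above zero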;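 also: hits lower antibody fragment binding to DSG3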
GPR7 antag = GPR7 receptor antagonists, primary screen, cell-based, fluorescence, single concentration. Neuropeptides B/W receptor type 1 (Homo sapiens), P48145. GPR7-expressing cells, fluorescence antagonist assay. inhibition, % at 4.4 µM. 1.1% of 290,000 active; in the data active = inhibition above about 16%, passing the limit was not always enough;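 also: cells stimulated with the agonist NPW; 0% = agonist with vehicle and 100% = vehicle without agonist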
CHT allo act = CHT positive allosteric modulators, primary screen, cell-based, membrane potential dye, choline EC20; High affinity choline transporter 1 (Homo sapiens), Q9GZV3; CHT-expressing cells; hits give high values; LV-AA mutant CHT in HEK293 cells; B-score at 10 µM; 0.49% of 310,000 active; AID 488977, 2010;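 active = initial fluorescence not abnormally high and integrated response B-score, plate-corrected, over 3 SD above library mean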
CHT block = inhibitors of human choline transporter CHT | CHT-expressing cells, membrane potential dye, choline response; hits give low values | B-score at 10 µM | 0.86% of 310,000 active | AID 488975, 2010;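 active = B-score over 3 SD under the library average, and starting fluorescence ratio not unusually high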;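 also: choline stimulus applied at its EC90 after an EC20 pre-addition; B-score computed on integrated fluorescence ratio after choline addition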
pCIP destab = p/CIP-EGFP fusion destabilizers, primary screen, fluorescence, F442A cells; 16 h; decrease of EGFP signal, % at 10 µM; 0.01% of 290,000 active;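 active = EGFP signal decrease of at least 30% at 10 µM or well 3 SD below plate mean, unless failing retest; inactive = the rest, including hits failing retest or dose response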
Target sequence (Q05BA5 1-1403): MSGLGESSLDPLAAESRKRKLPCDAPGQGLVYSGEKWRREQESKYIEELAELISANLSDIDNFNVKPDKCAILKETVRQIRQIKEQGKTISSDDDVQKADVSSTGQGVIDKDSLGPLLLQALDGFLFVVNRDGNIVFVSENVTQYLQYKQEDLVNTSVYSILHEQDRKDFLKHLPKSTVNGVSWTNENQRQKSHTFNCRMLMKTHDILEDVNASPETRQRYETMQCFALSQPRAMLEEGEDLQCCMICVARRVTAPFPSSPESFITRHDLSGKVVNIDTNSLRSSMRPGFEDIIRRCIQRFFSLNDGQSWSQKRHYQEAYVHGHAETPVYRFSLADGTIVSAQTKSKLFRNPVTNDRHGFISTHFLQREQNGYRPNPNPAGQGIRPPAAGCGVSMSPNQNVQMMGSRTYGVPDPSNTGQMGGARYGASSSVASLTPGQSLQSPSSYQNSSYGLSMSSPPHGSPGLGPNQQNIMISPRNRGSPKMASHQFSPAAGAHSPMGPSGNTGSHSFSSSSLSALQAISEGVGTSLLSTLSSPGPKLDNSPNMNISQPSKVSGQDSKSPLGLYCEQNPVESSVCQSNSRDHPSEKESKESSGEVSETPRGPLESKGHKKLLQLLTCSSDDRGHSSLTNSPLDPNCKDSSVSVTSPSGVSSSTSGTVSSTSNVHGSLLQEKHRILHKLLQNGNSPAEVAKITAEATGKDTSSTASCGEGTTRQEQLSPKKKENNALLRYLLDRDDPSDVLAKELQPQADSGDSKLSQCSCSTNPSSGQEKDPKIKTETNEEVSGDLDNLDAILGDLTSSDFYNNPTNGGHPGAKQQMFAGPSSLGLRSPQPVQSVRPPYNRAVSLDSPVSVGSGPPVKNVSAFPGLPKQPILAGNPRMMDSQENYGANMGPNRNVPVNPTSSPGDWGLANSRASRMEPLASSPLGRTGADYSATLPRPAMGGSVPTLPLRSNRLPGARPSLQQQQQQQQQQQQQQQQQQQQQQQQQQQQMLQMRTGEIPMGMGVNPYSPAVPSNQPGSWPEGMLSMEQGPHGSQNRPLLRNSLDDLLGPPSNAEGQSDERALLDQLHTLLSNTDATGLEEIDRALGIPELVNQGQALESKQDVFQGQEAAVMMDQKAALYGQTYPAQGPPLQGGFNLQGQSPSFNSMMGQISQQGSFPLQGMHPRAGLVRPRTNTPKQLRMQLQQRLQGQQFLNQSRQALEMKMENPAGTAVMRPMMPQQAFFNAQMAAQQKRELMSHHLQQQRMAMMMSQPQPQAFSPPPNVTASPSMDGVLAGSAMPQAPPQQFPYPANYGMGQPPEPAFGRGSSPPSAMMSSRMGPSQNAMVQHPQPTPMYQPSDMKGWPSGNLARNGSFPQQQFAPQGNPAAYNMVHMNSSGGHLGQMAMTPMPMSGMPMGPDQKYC
CHT activ conf = CHT activators, confirmation, cell-based, membrane potential dye, duplicate; shares compounds with CHT allo act; CHT-expressing cells, membrane potential dye fluorescence (FDSS); % of choline EC20–EC90 response window; HEK293 expressing CHT LV-AA mutant; choline added at its EC20; activation, % at 10 µM; 91% of 2,500 active; AID 504833, 2011;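 active = primary screen active, with duplicate mean activation above negative control mean plus 3 SD, cut at about 11% in these data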
HEK293 MP dye = membrane potential response in parental HEK293 cells, counter-screen for CHT activator project, cell-based, membrane potential dye. 62% of 2,500 active. shares compounds with CHT allo act. membrane potential dye fluorescence (FDSS); measured after EC20 choline addition. ratio readout change at 10 µM, hits read low;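 active = duplicate-averaged ratio beyond 3 SD from buffer wells, up or down, though filed actives are nearly all decreases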
* = called active by the depositor; i = inactive; / = not tested or not shown. Hits are enriched below; roughly 2.3% of the tested compounds scored in any of these assays.

SMILES | T cell modulator | Pemphigus Ab inh | GPR7 antag | CHT allo act | CHT block | pCIP destab | CHT activ conf | HEK293 MP dye
CC(C)CN(C(=O)CSc1nnc(-c2cccs2)n1N)c1c(N)n(Cc2ccccc2)c(=O)[nH]c1=O | 303 | 103 | / | 6.7* | i | / | 26* | i
Cc1nnc(SCc2ccccc2)[nH]c1=O | 58 | 110 | -4 | i | i | -12 | / | /
Cc1cc(C(=O)NNC(=O)/C=C/c2ccco2)c(C)o1 | / | 105 | / | / | / | / | / | /
O=C(CCN1CCCCC1)N1CCc2c([nH]c3ccccc23)C1c1cccnc1 (centres undefined) | / | 91 | / | / | / | / | / | /
Cc1nn(-c2ccccn2)c2nc(-c3cccs3)cc(C(=O)NCc3ccco3)c12 | 187 | 82 | 4 | i | i | 5 | 19* | i
Cc1cc(N2CCN(C3CCCCC3)CC2)n2nc(C)nc2n1 | 292 | 105 | -2 | 8.9* | i | 1 | 56* | -56*
CC(Sc1n[nH]c(=O)n1Cc1ccccc1)C(=O)NC1CCCCC1C (centres undefined) | 209 | 100 | / | i | i | / | / | /
O=C(c1cc([N+](=O)[O-])ccc1N1CCOCC1)N1CCN(c2ccccc2)CC1 | 390 | / | 20 | 12* | i | -26 | 48* | i
Cn1c(Cc2ccccc2)[n+](C)c2ccccc21 | 296 | / | -3 | i | i | -8 | 49* | -41*
CCCCCCCCC1=NCCc2c1[nH]c1ccccc21 | 262 | 104 | 9 | i | i | -5 | 48* | i
N#Cc1ccc(-c2cn(-c3ccccc3)c3[n+]2CCCS3)cc1 | 165 | 103 | -13 | 10* | i | 11 | 62* | -65*
Oc1ccccc1C=NN=CC=Cc1ccccc1 | / | 92 | / | / | / | / | / | /
CC(C)[C@H](NC(=O)OCc1ccccc1)C(=O)OCC(=O)N1C(C)CCCC1C (some centres undefined) | / | 94 | / | / | / | / | / | /
COc1cc(Nc2c3c(nc4ccccc24)CCCC3)cc(OC)c1OC | 317 | 95 | -15 | i | i | 3 | 45* | -49*
CCOC(=O)c1sc(=S)n(-c2ccc(OC)cc2)c1N | 369 | 96 | -2 | i | i | -4 | 13* | i
COC(=O)[C@@H]1[C@@H](C)N(Cc2ccccc2)C(=O)N[C@H]1c1cccc(C(F)(F)F)c1 | 449 | 99 | / | 9.4* | i | 2 | -3 | i
Oc1ccccc1-c1cc(C(F)(F)C(F)F)[nH]n1 | 483 | 87 | 6 | i | i | -4 | / | /
Cc1ccnc2nc(C(=O)NC3=NCCS3)nn12 | 445 | / | -10 | i | i | 0 | / | /
Cc1cc2nc(C)n(CCCN)c2cc1C | 154 | 100 | 2 | 8.4* | i | -8 | 69* | -73*
COc1ccccc1CN(Cc1cc2c(C)ccc(C)c2[nH]c1=O)Cc1nnnn1Cc1ccco1 | 269 | 102 | -6 | 6.4* | i | -17 | 17* | i
COc1ccc(-c2sc3ccc(-c4ccc5c(c4)OCO5)cc3c2-c2ccc(OC)nc2)cc1 | 458 | 98 | / | / | / | / | / | /
O=c1cc(SCc2ccc(Cl)cc2Cl)nc[nH]1 | / | 115 | / | / | / | / | / | /
CN1CCN(c2nc(-c3ccccn3)nc3ccccc23)CC1 | 338 | 109 | -5 | 9.1* | i | 4 | 55* | -94*
CSC(=Nc1ccccc1)N=C(SCc1ccccc1)N(C)C | / | 90 | / | / | / | / | / | /
COc1ccc(N2CC(C)Cn3c2nc2c3c(=O)n(Cc3ccc(F)cc3)c(=O)n2C)c(OC)c1 (centres undefined) | 613 | / | -7 | i | i | -3 | 18* | i
SMILES | T cell modulator | Pemphigus Ab inh | GPR7 antag | CHT allo act | CHT block | pCIP destab | CHT activ conf | HEK293 MP dye
COc1ccc(C(c2nnnn2Cc2cccs2)N2CCN(c3ccccc3F)CC2)cc1 (centres undefined) | 144 | 99 | 8 | i | i | -9 | 31* | i
CN1CC(O)(C(O)C(O)C(O)CO)SC1=S (centres undefined) | / | 102 | / | / | / | / | / | /
CCOC(=O)c1sc(=S)n(-c2ccccc2)c1N | 167 | 119 | -5 | i | i | -6 | / | /
COc1ccc(-c2nnc3ccc(SCC(N)=O)nn23)cc1OC | 445 | 99 | -4 | i | i | -4 | 31* | -31*
CN1CCN(c2ccc(Cl)cc2NC(=O)C2COc3ccccc3O2)CC1 (centres undefined) | 517 | 102 | 14 | i | i | 1 | 0 | i
Cc1c2cccn2cc[n+]1C | 78* | 119 | -11 | 6.6* | i | -7 | 58* | -53*
COc1ccc(N2CCN(C(=O)C3CCCN(c4ncnc5c4nc4n5CCCCC4)C3)CC2)cc1 (centres undefined) | 222 | / | 5 | i | i | 3 | / | /
COc1cc(C(=S)N2CCCC2)ccc1OS(=O)(=O)c1ccc(NC(C)=O)cc1 | 123 | 99 | 10 | i | i | -15 | / | /
Cc1ccc2c(c1)c1c3n2CCN(CC(O)CNC(C)C)C3CCC1 (centres undefined) | 368 | 100 | 2 | i | i | -2 | 17* | -31*
O=C(Nc1ccccc1C(F)(F)F)NC1(C(=O)N2CCOCC2)CCCCC1 | / | 94 | / | / | / | / | / | /
Oc1ccc(N2CCN(c3ncnc4sc(-c5ccccc5)cc34)CC2)cc1 | / | 91 | 10 | / | / | -12 | / | /
CC1/C(=N/O)CC(c2ccccc2)NC1c1ccccc1 (centres undefined) | 532 | 126 | 4 | i | i | -11 | / | /
CCCn1c(SCc2ccc(C(=O)OC)o2)nc2ccccc2c1=O | 261 | 106 | 2 | 6.7* | i | -12 | 48* | i
Cc1ccccc1NC(=O)c1cc2c(=O)n3cccc(C)c3nc2s1 | 302 | 104 | -6 | i | i | -6 | / | /
O=C(/C(=C\c1ccccc1)c1nc2ccccc2[nH]1)c1ccc(Cl)cc1 | 339 | 124 | -11 | i | i | 1 | / | /
NC(=S)NNC(=O)Nc1ccc(Cl)c(Cl)c1 | 130 | / | 9 | i | i | -5 | / | /
